Assay results reported in PMC4846470 (Psychopharmacology, 2016).
“Also recorded” adds a separate entry of the source.

What was measured:
[1] = molecular target: human recombinant CB1 receptors (Homo sapiens, UniProt P21554); assay: Radioligand binding to human recombinant CB1 receptors in CHO cell membranes
[2] = molecular target: human CB1 cannabinoid receptors (Homo sapiens, UniProt P21554); assay: Gi agonist effect: cAMP functional assay in CHO cells expressing CB1; format: cell-based; conditions: for Emax: CHO, read-out: Maximum Effect (%)
[3] = system: Male ND4 Swiss–Webster mice; assay: Locomotor activity; format: in vivo; conditions: for Time of peak (maximal) locomotor depression after injection: active doses
[4] = system: Male Sprague-Dawley rats; assay: Drug discrimination in rats trained to discriminate Δ^9-THC; format: in vivo; conditions: for Effect on rate of responding: cannabinoids at doses which substituted; for Substitution for the discriminative stimulus effects of Δ^9-THC: full substitution defined as ≥80% drug-appropriate responding
Method in brief: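 Vehicle: ethanol/Cremophor EL/0.9% saline 1:1:18. In tests both levers paid and data ran to first reinforcer or 20 min. Six rats per compound got all doses. Pretreatment was at locomotor peak-depression time. Rate was responses/time to first reinforcer.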

Chain of human recombinant CB1 receptors (P21554 whole entry): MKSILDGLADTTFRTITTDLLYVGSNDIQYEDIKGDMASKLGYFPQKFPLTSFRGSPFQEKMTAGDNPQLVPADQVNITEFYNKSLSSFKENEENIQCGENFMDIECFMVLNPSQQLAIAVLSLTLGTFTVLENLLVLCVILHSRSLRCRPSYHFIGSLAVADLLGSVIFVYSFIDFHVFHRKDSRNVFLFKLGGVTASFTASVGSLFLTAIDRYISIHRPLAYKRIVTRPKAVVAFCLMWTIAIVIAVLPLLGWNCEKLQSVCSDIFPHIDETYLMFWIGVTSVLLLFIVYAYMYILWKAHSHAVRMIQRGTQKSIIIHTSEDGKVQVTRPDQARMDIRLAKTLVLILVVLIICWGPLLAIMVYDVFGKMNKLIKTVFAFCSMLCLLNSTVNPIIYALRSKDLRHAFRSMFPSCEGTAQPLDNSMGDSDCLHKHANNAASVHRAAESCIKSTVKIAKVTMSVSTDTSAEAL
Chain of human CB1 cannabinoid receptors (P21554 whole entry): as above

Structure (SMILES) | Ki [1] [nM] | EC50 [2] [nM] | Emax [2] [%] | Time of peak (maximal) locomotor depression after injection ([3]; mice, i.p.) [min] | Effect on rate of responding ([4]; THC-trained rats) | also measured
CCCCCn1nc(C(=O)NC(C(N)=O)C(C)(C)C)c2ccccc21 (stereo not drawn) [ADB-PINACA, N-[1-(aminocarbonyl)-2,2-dimethylpropyl]-1-pentyl-1H-indazole-3-carboxamide] | 0.59 | 0.024 | 99.6 | 20 | – | –
CCCCCn1cc(C(=O)NC(C(N)=O)C(C)(C)C)c2ccccc21 (stereo not drawn) [ADBICA, N-(1-amino-3,3-dimethyl-1-oxobutan-2-yl)-1-pentyl-1H-indole-3-carboxamide] | 1.3 | 0.38 | 97.4 | ≤ 20 | – | –
CCCCCn1cc(C(=O)c2ccc(OC)cc2)c2ccccc21 [RCS-4, (4-methoxyphenyl)(1-pentyl-1H-indol-3-yl)methanone] | 22.5 | 20 | 101 | – | modest depression of rate of responding | Substitution for the discriminative stimulus effects of Δ^9-THC ([4]; THC-trained rats): full substitution
CCCCCn1cc(C(=O)c2ccc(CC)c3ccccc23)c2ccccc21 [JWH-210, (4-ethyl-1-naphthalenyl)(1-pentyl-1H-indol-3-yl)-methanone] | 1.01 | 111 | 98.2 | – | modest depression of rate of responding | Mice with tremors upon handling ([3]; 8 h following 10 mg/kg i.p.): 6 of 8
CCCCCc1cc(O)c2c(c1)OC(C)(C)[C@@H]1CCC(C)=C[C@@H]21 [Δ^9-THC, Δ^9-Tetrahydrocannabinol, reference compound] | – | – | – | 30 to 60 | – | ED50 Locomotor Activity (locomotor depressant effects) ([3]; mice, i.p., dose producing 1/2 maximal depression, mean with 95% confidence interval): 12.99 (2.51 to 67.21) mg/kg; ED50 Drug Discrimination (discriminative stimulus effects) ([4]; THC-trained rats, i.p., mean with 95% confidence interval): 1.15 (0.21 to 6.27) mg/kg
CCCCCn1cc(C(=O)c2ccc(C)c3ccccc23)c2ccccc21 [JWH-122, (4-methyl-1-naphthalenyl)(1-pentyl-1H-indol-3-yl)-methanone] | 3.35 | 2.8 | 102 | – | – | –
O=C(c1cccc2ccccc12)c1nn(CCCCCF)c2ccccc12 [THJ-2201, (1-(5-fluoropentyl)-1H-indazol-3-yl)(naphthalen-1-yl)methanone] | – | 0.64 | 96.6 | – | – | –
CNC(C)Cc1ccc2c(c1)OCO2 (stereo not drawn) [MDMA, 3,4-Methylenedioxy-methamphetamine] | – | – | – | – | dose-dependently depressed rate of responding | Maximum THC-appropriate responding ([4]; THC-trained rats, following 1.5 mg/kg, negative control): 11%; Substitution for the discriminative stimulus effects of Δ^9-THC ([4]; THC-trained rats): did not substitute; also recorded: failed to substitute; Rats that failed to complete the first fixed ratio ([4]; following 3 mg/kg, n=9): 6 of 9
